Here are results for 10 compounds from article PMC10269403 (Journal of medicinal chemistry, 2023).

Where “and” joins values, the source holds several entries; their conditions need not be identical. Equal values may be shown once. Entries after “also recorded” stand apart in the source; their conditions may differ. Read-outs that look alike come from different tables or passages of the source.

The term half-life denotes the time needed for the level to fall by half in the phase considered. A high value points to slow loss. In general, IC50 refers to the midpoint of a concentration-inhibition curve. For orientation: CC50 means the concentration giving 50% cytotoxicity.

The test system of data set [1] is HIV-1 IIIB (A17 variant) virus. Nature of the data set: microbe, parasite or virus in culture. In kind it is cell-based. The settings on record: for EC50: Human immunodeficiency virus 1, IIIB, TZM-bl.
Data set [2] has as its target HIV reverse transcriptase (Human immunodeficiency virus type 1 group M subtype B, UniProt P03366). Nature of the data set: HIV RT inhibition, fluorescent EnzChek/PicoGreen assay. In kind it is biochemical, HIV-1.
For data set [3], the system named is primary mouse neurons. Nature of the data set: Neuronal toxicity by MAP-2 staining in primary mouse neurons. In kind it is cell-based. The settings on record: for TC50 (µM) Relative MAP-2 Area / TC50 (µM) Relative MAP-2 intensity: 48 hr, 0.1 to 10,000 nM, ±SD; for estimated TC10: primary neurons, discussion.
In a further data set the test system is HIV-1 IIIB virus. Nature of the data set: Inhibition of wild-type HIV-1. In kind it is cell-based.
The test system of a further data set is K103N HIV mutant. Nature of the data set: Inhibition of NNRTI-resistant K103N mutant in TZM-bl cells. In kind it is cell-based, HIV-1. The conditions noted are these: 0.05–500 nM.
A further data set in a line: Solubility. The class given is physicochemical.
The nature of data set [4]: Single-dose pharmacokinetics in mice. The conditions noted are these: mouse.
The test system of another data set is Caco-2 cells. Nature of the data set: Efflux in Caco-2 cells. In kind it is in vitro ADME.
Data set [5] can be described thus: Metabolic stability in human liver microsomes. The class given is in vitro ADME. On the technique in general: Liver microsomes are a subcellular fraction often used to study metabolism.
Data set [6] can be described thus: Metabolic stability in mouse liver microsomes. In kind it is in vitro ADME.
The next data set in a line: Protein binding. The class given is in vitro ADME.
Another data set concerns Y181C HIV mutant. Nature of the data set: Inhibition of NNRTI-resistant Y181C mutant in TZM-bl cells. In kind it is cell-based, HIV-1. The settings on record: 0.05–500 nM.
For another data set, the system named is L100I/K103N HIV mutant. Nature of the data set: Inhibition of NNRTI-resistant L100I/K103N mutant in TZM-bl cells. In kind it is cell-based, HIV-1. The conditions noted are these: 0.05–500 nM.
For the next data set, the system named is Balb/C male mice. Nature of the data set: In vivo acute toxicity study. The conditions noted are these: 2000 mg/kg single oral dose, 14 days.
In a further data set the test system is Balb/C mice. Nature of the data set: In vivo subacute toxicity study. The conditions noted are these: 30 days.
Another data set concerns HIV-RT. The settings on record: substituted pyridinones; cited from earlier work.
The next data set concerns HIV. The conditions noted are these: cited from earlier work.
The subject of data set [7] is primary mouse neurons. Nature of the data set: Calcium imaging in primary mouse neuron cultures. The settings on record: 1 µM. In kind it is cell-based. In outline: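 Primary mouse cortex/hippocampus cultures were seeded at 20,000 cells/cm2 on poly-D-lysine coverslips in Neurobasal Plus/B27 Plus/Glutamax (>95% neurons by day 4). At 14–18 days in vitro, neurons were loaded with Fluo-4 AM (2 µM) in aCSF (NaCl 137, KCl 5.0, CaCl2 2.3, MgCl2 1.3, glucose 20 mM). Average spikes were scored in acute and delayed phases plus a summation average, versus matched controls. Statistics: Brown-Forsythe/Welch ANOVA with Dunnett's T3.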

The conditions of data set [8]: cited from earlier work.
In another data set the target is hERG (Homo sapiens, UniProt Q12809). The settings on record: cited from earlier work.
The next data set has as its system TZM-bl cells. Nature of the data set: Cytotoxicity in TZM-bl cells. In kind it is cell-based.
The nature of data set [9]: Cytotoxicity in TZM-bl cells. In kind it is cell-based. The settings on record: human.
The mark [10] stands for this setting: Human immunodeficiency virus 1, IIIB, TZM-bl, read-out: WT EC50 (nM).

Sequence of hERG (Q12809 whole entry): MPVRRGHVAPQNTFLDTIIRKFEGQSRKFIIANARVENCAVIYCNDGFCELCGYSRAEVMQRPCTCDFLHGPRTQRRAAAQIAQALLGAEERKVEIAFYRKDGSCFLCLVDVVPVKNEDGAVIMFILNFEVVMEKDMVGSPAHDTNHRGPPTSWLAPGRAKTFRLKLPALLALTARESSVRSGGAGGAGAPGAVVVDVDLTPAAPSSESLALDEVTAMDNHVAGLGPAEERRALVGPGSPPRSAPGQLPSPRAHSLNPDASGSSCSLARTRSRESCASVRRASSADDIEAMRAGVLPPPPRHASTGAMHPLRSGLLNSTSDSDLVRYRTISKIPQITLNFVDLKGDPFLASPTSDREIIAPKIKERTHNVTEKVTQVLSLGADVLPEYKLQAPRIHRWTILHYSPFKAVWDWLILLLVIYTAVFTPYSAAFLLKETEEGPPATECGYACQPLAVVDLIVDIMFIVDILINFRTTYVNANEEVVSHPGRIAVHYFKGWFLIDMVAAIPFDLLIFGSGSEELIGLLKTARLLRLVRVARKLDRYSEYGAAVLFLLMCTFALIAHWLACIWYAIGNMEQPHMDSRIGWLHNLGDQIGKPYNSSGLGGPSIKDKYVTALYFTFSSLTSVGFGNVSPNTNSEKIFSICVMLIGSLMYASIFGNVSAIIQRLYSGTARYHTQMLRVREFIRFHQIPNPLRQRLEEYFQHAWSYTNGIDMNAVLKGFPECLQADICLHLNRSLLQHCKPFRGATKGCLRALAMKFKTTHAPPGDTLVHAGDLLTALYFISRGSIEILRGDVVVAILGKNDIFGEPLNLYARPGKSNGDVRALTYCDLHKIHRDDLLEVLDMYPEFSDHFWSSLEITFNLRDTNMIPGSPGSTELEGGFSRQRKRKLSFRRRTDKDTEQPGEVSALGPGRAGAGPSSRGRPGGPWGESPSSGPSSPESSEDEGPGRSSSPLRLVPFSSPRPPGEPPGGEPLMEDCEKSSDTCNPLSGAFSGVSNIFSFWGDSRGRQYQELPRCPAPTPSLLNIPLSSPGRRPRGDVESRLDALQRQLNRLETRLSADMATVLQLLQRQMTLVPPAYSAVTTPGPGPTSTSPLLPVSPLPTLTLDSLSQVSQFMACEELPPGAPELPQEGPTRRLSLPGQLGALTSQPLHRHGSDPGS

As to `N#Cc1ccc(Nc2nc(N)n(S(=O)(=O)c3cccc4cc(C#N)ccc34)n2)cc1` [compound 11726152, 5-[[5-amino-3-(4-cyanoanilino)-1,2,4-triazol-1-yl]sulfonyl]naphthalene-2-carbonitrile], the EC50 in data set [1] (read-out: A17 EC50 (nM)) worked out at 49 ± 7.8 nM; in data set [2] it was 700 ± 220 nM; in the data set with HIV-1 IIIB virus (setting [10]), 0.35 ± 0.05 nM. Further, the “TC50 (µM) Relative MAP-2 Area” value in the data set with primary mouse neurons [3] was 1.2 ± 0.6 µM. For the same compound, the “TC50 (µM) Relative MAP-2 intensity” value in the data set on primary mouse neurons [3] came out at 1.0 ± 0.5 µM. In the data set on primary mouse neurons [3] (TC10/(100*EC50), relative MAP-2 area), the “Safety Index” value amounted to 1.6.

As to `N#C/C=C/c1ccc2c(S(=O)(=O)n3nc(Nc4ccc(C#N)c(Cl)c4)nc3N)cccc2c1` [compound 12126065, 4-[[5-amino-1-[[6-[(E)-2-cyanovinyl]-1-naphthyl]sulfonyl]-1,2,4-triazol-3-yl]amino]-2-chloro-benzonitrile], the “activity against K103N mutant (in words)” value in the data set with K103N HIV mutant was “retained activity”. Also, the “solubility (in words)” value in the data set “Solubility” was “poor”. Also, the EC50 in [1] (read-out: A17 EC50 (nM)) came out at 3.4 ± 1.1 nM; in data set [1] (read-out: EC50 against K103N/Y181C double mutant), 1.33 ± 0.16 nM; in [2], 230 ± 70 nM; in the data set on HIV-1 IIIB virus (Human immunodeficiency virus 1, IIIB, TZM, read-out: EC50 against wild-type HIV-1 in TZM cells), 0.24 nM; with HIV-1 IIIB virus (Human immunodeficiency virus 1, IIIB, TZM-bl, read-out: EC50 (TZM, WT)), 0.263 nM; in the data set with HIV-1 IIIB virus (setting [10]) it was 0.47 ± 0.05 nM. Besides, the half-life in data set [4] (male, Balb/C, plasma, po, 250 mg/kg) was 7.7 ± 1.57 h. The “in vivo brain penetration (in words)” value in [4] (in vivo) is “good”. Moreover, in the data set on Caco-2 cells, the “efflux in Caco-2 cells (in words)” value is listed as “no indication of efflux”. For the same compound, the “metabolic stability (in words)” value in data set [5] and in [6] was “good” throughout. Further, the “protein binding (in words)” value in “Protein binding” is “high”. For the same compound, in the data set with Y181C HIV mutant, the “activity against Y181C mutant (in words)” value is reported as “retained activity”. Further, the “TC50 (µM) Relative MAP-2 Area” value with primary mouse neurons [3] is reported as 100 ± 410 µM. Further, the “TC50 (µM) Relative MAP-2 intensity” value in the data set on primary mouse neurons [3] is over 10 µM. In addition, the “Estimated TC10 (µM) Relative MAP-2 Intensity” value in the data set on primary mouse neurons [3] (concentration of 10% loss of MAP-2) is over 10 µM. In the data set with primary mouse neurons [3] (mouse neurons, as stated in abstract), the “50% toxicity concentration (TC50)” value is over 100000 nM. In the data set on primary mouse neurons [3] (up to 10 µM), the “neurotoxicity in mouse neurons (in words)” value is “minimal neurotoxicity”. For the same compound, the “activity against L100I/K103N mutant (in words)” value in the data set on L100I/K103N HIV mutant is “not drastically mitigated; also recorded: retained activity”. Besides, the “acute toxicity (in words)” value with Balb/C male mice is listed as “no in vivo acute or subacute toxicity; also recorded: No visible signs of intoxication”. Further, in the data set on Balb/C mice (250 mg/kg group only), the “aspartate aminotransferase activity versus control (in words)” value was “reduced aspartate aminotransferase activity”. The “subacute toxicity (in words)” value in the data set with Balb/C mice (25 and 250 mg/kg daily) is “no in vivo acute or subacute toxicity”. Further, in the data set with HIV-1 IIIB virus (Human immunodeficiency virus 1, IIIB, TZM-bl, read-out: estimated EC90), the EC90 is 19 nM.

Take `Cn1c(Cn2ccc(C(F)(F)F)c(Oc3cc(Cl)cc(C#N)c3)c2=O)n[nH]c1=O` [Doravirine, doravirine]: the 50% inhibitory concentration (IC50) with HIV-RT was 11 nM.

On to `N#Cc1ccc(Nc2nc(N)n(S(=O)(=O)c3c(Cl)nc4sccn34)n2)cc1` [compound 11926331, 4-[[5-amino-1-(6-chloroimidazo[2,1-b]thiazol-5-yl)sulfonyl-1,2,4-triazol-3-yl]amino]-benzonitrile], for which the “RT activity (in words)” value in [2] (Table S1) is on record as “excellent”. Moreover, the “whole cell virus activity (in words)” value in the data set on HIV-1 IIIB virus (Table S1) is “excellent”.

Turning to `CO[P@](=O)(c1cc(C)cc(/C=C/C#N)c1)c1c(C(N)=O)[nH]c2ccc(Cl)cc12` [IDX899], the EC50 with HIV (aryl-phospho-indole) was 1 nM.

Turning to `Cc1cc(/C=C/C#N)cc(C)c1Nc1ccnc(Nc2ccc(C#N)cc2)n1` [RPV, rilpivirine], the “calcium spiking frequency, acute phase (in words)” value in the data set with primary mouse neurons [7] is “acute suppression”. Moreover, in [8], the “recorded CSF concentrations” value is “up to 2.9 ng/ml and ≤ 7.9 nM”. For the same compound, the EC50 in data set [1] (read-out: A17 EC50 (nM)) came out at 2.5 ± 1.9 nM; in data set [2], 160 ± 60 nM; in the data set with HIV-1 IIIB virus (setting [10]) it was 0.35 ± 0.03 nM. Further, in the data set on primary mouse neurons [3], the “estimated TC10” value was 600 to 930 nM. Besides, the “proposed plasma target concentration (protein binding-adjusted EC90)” value in the data set with HIV was 0.0121 µg/mL. Further, in the data set with HIV (read-out: proposed plasma target concentration (protein binding-adjusted EC90)), the EC90 is 33 nM. The “concentration shown to inhibit hERG in vitro” value at hERG is 300 nM.

For `N#Cc1ccc2c(S(=O)(=O)n3nc(Nc4ccc(C#N)c(Cl)c4)nc3N)cccc2c1` [compound 11826116, 5-[[5-amino-3-(3-chloro-4-cyano-anilino)-1,2,4-triazol-1-yl]sulfonyl]naphthalene-2-carbonitrile], the results for the EC50 (in data set [1] (read-out: A17 EC50 (nM)); in the data set on HIV-1 IIIB virus (setting [10])) were 25 ± 6.6 nM and 0.34 ± 0.04 nM, respectively.

As for `Nc1nc(Nc2ccc(Cl)cc2)nn1S(=O)(=O)c1ccc2ccccc2c1` [compound 11626007, N^3-(4-chlorophenyl)-1-(2-naphthylsulfonyl)-1,2,4-triazole-3,5-diamine], the “toxicity in MTS assay (in words)” value in the data set with TZM-bl cells is “No observable toxicity”. Besides, the “inhibition of A17 mutant (in words)” value in data set [1] (TZM-bl cells, early screening) was “No appreciable inhibition”. The compound also showed an EC50 in data set [2] of 280 ± 100 nM. In the data set on primary mouse neurons [3], the “TC50 (µM) Relative MAP-2 Area” value stood at 34 ± 46 µM and the “TC50 (µM) Relative MAP-2 intensity” value was 23 ± 18 µM.

The compound `N#Cc1ccc2c(S(=O)(=O)n3nc(Nc4ccc(C#N)c(C#N)c4)nc3N)cccc2c1` [compound 12126055, 4-[[5-amino-1-[(6-cyano-1-naphthyl)sulfonyl]-1,2,4-triazol-3-yl]amino]phthalonitrile] had a CC50 at 48 h in data set [9] of 28000 ± 66000 nM. The EC50 in data set [1] (read-out: A17 EC50 (nM)) turned out to be 49 ± 9.5 nM; in data set [2], 350 ± 130 nM; in the data set on HIV-1 IIIB virus (setting [10]), 0.21 ± 0.01 nM. In addition, the “TC50 (µM) Relative MAP-2 Area” value in the data set on primary mouse neurons [3] was 48 ± 86 µM. Further, in the data set with primary mouse neurons [3], the “TC50 (µM) Relative MAP-2 intensity” value is on record as 50 ± 140 µM.

Turning to `O=C1Nc2ccc(Cl)cc2[C@@](C#CC2CC2)(C(F)(F)F)O1` [EFV, efavirenz], in the data set on primary mouse neurons [7], the “calcium accumulation, delayed phase (in words)” value was “pronounced increase” and the “calcium spiking frequency, acute phase (in words)” value is “acute suppression”. The plasma levels in [8] (human, in vivo) was 3170 to 12670 nM. The “estimated TC10” value with primary mouse neurons [3] is listed as 70 nM.
